Experimental data gathered from unrelated publications.
Lines come from different studies, so protocols differ.
Read-out: enzyme activity
Mode: inhibitor
FLT3: Receptor-type tyrosine-protein kinase FLT3 (FLT3, Homo sapiens, UniProt P36888)

CN(C)C1CCN(CC#Cc2nn(C3CCCC3)c3nc(NCc4ccccc4)ncc23)C1 (stereo not drawn)
inhibition (FLT3; FRET; 0.1 µM): 13%

COc1cc2ncnc(Nc3ccc(Oc4ccccc4)c(C)c3C)c2cc1OC
inhibition (Receptor-type tyrosine-protein kinase FLT3 (FLT3, Homo sapiens, UniProt P36888, D835Y); 1 µM): 2%

CCOc1cc(-c2nncn2C)ccc1Nc1ncc2cc(C)nc(NCC(C)(C)C)c2n1
inhibition (FLT3; FRET; 1 µM): 54%

COc1cc2ncnc(Nc3ccc(Oc4ccccc4)cc3C)c2cc1OC
inhibition (FLT3; 1 µM): 79%

CC/C(=N\NC(=O)NCc1cccc(O)c1)c1ccc(O)c(C)c1O
inhibition (FLT3; 0.1 µM): 6%

Cn1cncc1C1=CN(c2ncnc3[nH]cnc23)CCS1
inhibition (FLT3; radiometric; 2 µM): 88.1%

CNC(=O)c1ccccc1Nc1cc(Nc2ccc(N3CCOCC3)cc2OC)ncc1C(F)(F)F
inhibition (FLT3; 0.1 µM): > 50%

C=CC(=O)Nc1cc(Nc2nccc(Nc3cc(Cl)c(F)cc3C(C)(C)O)n2)c(OC)cc1N1CC[C@@H](N(C)C)C1
inhibition (FLT3; 1 µM): 16%

CCCS(=O)(=O)Nc1ccc(F)c(C(=O)c2c[nH]c3ncc(-c4ccc(Cl)cc4)cc23)c1F
inhibition (FLT3; 1 µM): < 20%

CNc1cccc2cc(C(=O)Nc3ccc(C(=O)O)cc3)c(=O)[nH]c12
inhibition (FLT3; 10 µM): 7.9%

Cn1cnc(Br)c1C1=CN(c2ncnc3[nH]cnc23)CCS1
inhibition (FLT3; radiometric; 2 µM): 80.5%

CS(=O)(=O)Nc1cccc(-c2csc(NC(=O)CSc3nc4nccnc4c(=O)n3CCc3ccccc3)n2)c1
inhibition (FLT3; 10 µM): 8%
